“Also recorded” adds a separate entry of the source. Ends that are not written are not given here. * marks the point of attachment. Biotin = O=C1N[C@H]2[C@H](CS[C@H]2CCCCC(=O)*)N1
Key:
[1] = system: purified mitochondria, inner membrane; test: Respirometry: NADH-dependent oxygen consumption; assay type: biochemical, mouse; details: Bcl-2 0.8 μM pretreated 10 min; other agents added; Fig. 5 A, 6 B
In short: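 Oxygen uptake was recorded by Clark electrode at 37°C (mannitol/KCl/MgCl2/BSA/KH2PO4 medium, pH 7.4) after 2 mM NADH and 1 μM peptide, with rotenone added to test sensitivity; rates are in nmol O2/min/mg protein. For inhibitor tests, mitochondria were pretreated 10 min with 0.8 μM Bcl-2 or 10 μM BA before succinate plus CCCP or NADH. In the kinetics, 15 μM cytochrome c oxidation was followed in parallel, with 100% set by 2.5 mM laurylmaltoside.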

[2] = system: ANT; details: ref 8 26 28 40; cited from earlier work
[3] = system: ANT proteoliposomes; test: Binding of FITC-labeled Vpr52-96 to ANT proteoliposomes; set-up: species or system rat; details: FITC–Vpr52-96 (2 μM in Fig. 2 B); BA 50 μM; Bcl-2 800 nM preincubated (Fig. 8 B)
In short: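 ANT was purified from rat heart mitochondria (Triton X-100 extraction, hydroxyapatite, then cation-exchange with a 0–1 M NaCl gradient) and reconstituted at 0.1 mg/ml into phosphatidylcholine/cardiolipin liposomes, then dialysed overnight at 4°C. Proteoliposomes were exposed 30 min to FITC-peptide in 125 mM sucrose/10 mM Hepes pH 7.4, ultracentrifuged (290,000 g, 45 min, 10°C) and read by flow cytometry. Inhibitors were preincubated and washed out; mean ± SD, n = 3.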

[4] = system: purified mitochondria (ΔΨm); test: ΔΨm dissipation in purified mitochondria, effect of inhibitors; assay type: biochemical, mouse; details: for protection against Vpr-induced inner MMP (in words): purified mitochondria, Fig. 6 B–E
[5] = Binding of FITC–Vpr52-96 to purified mitochondria; set-up: species or system mouse; details: for effect on binding of Vpr52-96 to purified mitochondria: 10 min preincubation with inhibitors, Fig. 7 B
[6] = target: T1, ANT (Rattus norvegicus, UniProt Q05962); test: Planar lipid bilayers, single channel level, Vpr52-96 plus ANT; assay type: biochemical; details: +75 mV
T1 sequence (Q05962 1-298): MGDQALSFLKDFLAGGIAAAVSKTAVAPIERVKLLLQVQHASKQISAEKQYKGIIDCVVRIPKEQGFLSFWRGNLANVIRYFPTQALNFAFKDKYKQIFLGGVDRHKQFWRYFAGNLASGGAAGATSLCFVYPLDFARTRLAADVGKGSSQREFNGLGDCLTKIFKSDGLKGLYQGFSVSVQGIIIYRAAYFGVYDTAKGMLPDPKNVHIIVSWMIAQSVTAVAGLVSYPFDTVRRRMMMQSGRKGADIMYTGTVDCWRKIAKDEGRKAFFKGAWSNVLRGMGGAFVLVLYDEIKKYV
In short: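 Rat heart mitochondrial ANT, purified via subtilisin treatment, Triton X-100 solubilization, hydroxyapatite and SP column (0–1 M NaCl). Proteins held 30 min RT with 1 mM CaCl2, 40 μM atractyloside or control electrolyte, mixed with dried lipid (60 μg protein/mg lipid), detergent removed by beads. Tip-dip bilayers, symmetric 100 mM KCl, 2 mM MgCl2, 10 mM Hepes pH 7.4.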

[7] = system: VDAC; details: sucrose or cytochrome c, in vitro; ref 9 44; cited from earlier work
[8] = system: Vpr52-96–ANT interaction; assay type: binding, rat; details: native purified ANT; Fig. 8 A; X ± SD, n = 3
[9] = system: COS cells; test: ΔΨm dissipation in microinjected COS cells; assay type: cell-based
In short: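 COS cells grown in DMEM Glutamax with Hepes, antibiotics and 10% FCS on a premarked coverslip area (>200 cells per experiment). Cells were injected into the cytoplasm (200 hPa, 0.5 s) with PBS pH 7.2, recombinant human Bcl-2 (residues 1–218; 10 μM in the injection solution) or 2 μM König's polyanion.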

[10] = system: isolated mitochondria; test: Ultrastructure: swelling of isolated mitochondria; assay type: biochemical, mouse; details: Fig. 6 C
[11] = target: T1, ANT; test: Plasmon resonance; assay type: binding; details: for sensorgram: increase of binding as a function of time: plasmon resonance, association and dissociation phase, Fig. 1 A; for binding affinity for ANT (in words): surface plasmon resonance, purified detergent-solubilized ANT
[12] = system: ANT; test: Affinity purification of ANT by biotinylated Vpr52-96 and immunoblot; assay type: binding, mouse; details: Fig. 7 C
[13] = system: ANT proteoliposomes; test: Pore-opening assay: 4-MUP release from ANT proteoliposomes; assay type: biochemical, rat; details: peptides 1 μM, 60 min, Atr 200 μM = 100%, Fig. 2 C
In short: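 ANT purified from rat heart mitochondria, reconstituted into PC/cardiolipin liposomes, sonicated on ice with 1 mM 4-MUP/10 mM KCl, gel-filtered. Diluted in 10 mM Hepes, 125 mM saccharose pH 7.4, peptide 1 h RT; inhibitors added 30 min earlier. Alkaline phosphatase (0.5 mM MgCl2) 15 min 37°C, stopped at pH 10. 4-MU fluorescence 360/450 nm. Release = % of atractyloside response after untreated background subtraction; n = 3, SD.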

[14] = system: purified mitochondria (respiratory control); test: Respiratory control; assay type: biochemical, mouse; details: 1 μM Vpr-derived peptides, 10 min
In short: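 Clark-electrode oxygraphy at 37°C in 0.3 M mannitol, 10 mM KCl, 5 mM MgCl2, 1 mg/ml BSA, 10 mM KH2PO4, pH 7.4. Purified mitochondria were pretreated 10 min with 1 μM peptide; succinate oxidation was followed with sequential ADP, oligomycin and CCCP additions. Mean of three determinations.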

[15] = system: recombinant VDAC; test: Plasmon resonance: binding to recombinant VDAC; details: control experiments, VDAC concentrations up to 10 μM
[16] = target: biotin–Vpr52-96 (synthetic peptide, COOH-terminal moiety of HIV-1 viral protein R) (HIV-1) (UniProt P69726); test: SPR

Nc1ncnc2c1ncn2[C@@H]1O[C@H](COP(=O)(O)OP(=O)(O)O)[C@@H](O)[C@H]1O [ADP, reference compound]
effect on Vpr-induced NADH-dependent oxygen consumption [1]: strongly inhibited the Vpr-dependent, NADH-stimulated oxygen consumption

C=C1[C@@H]2CC[C@H]3[C@]4(C)C[C@H](O[C@@H]5O[C@H](CO)[C@@H](OS(=O)(=O)O)[C@H](OS(=O)(=O)O)[C@H]5OC(=O)CC(C)C)C[C@@H](C(=O)O)[C@H]4CC[C@]3(C2)[C@H]1O [Atr, atractyloside, reference compound]
effect on ANT pore formation [2]: cause ANT (which normally is a strictly specific ADP/ATP antiporter) to form a nonspecific pore

CO[C@H](C/C=C\C=C\CC/C=C/C[C@H](C)/C=C/C(=C\C(=O)O)CC(=O)O)/C(C)=C\C=C(/C)C(=O)O [BA, bongkrekic acid]
effect on Vpr binding to ANT proteoliposomes [3]: inhibited | protection against Vpr-induced inner MMP (in words) [4]: also inhibited the manifestations of inner MMP | effect on binding of Vpr52-96 to purified mitochondria [5]: partially reduced; also recorded: reduces the binding of Vpr to mitochondria to some extent

C=C(C)[C@H]1Cc2c(ccc3c2O[C@@H]2COc4cc(OC)c(OC)cc4[C@@H]2C3=O)O1 [rotenone, reference compound]
effect on Vpr-induced NADH-dependent oxygen consumption [1]: fully sensitive to rotenone

Bax: proapoptotic Bcl-2 family protein
conductance of Vpr52-96–ANT channels in presence of Bax ([6]; Vpr52-96 plus ANT plus Bax 0.4:1:0.3 nM, mean value): 245 ± 2 pS | effect on ANT pore formation [2]: cause ANT (which normally is a strictly specific ADP/ATP antiporter) to form a nonspecific pore | effect on permeabilization of VDAC-containing liposomes [7]: enhanced by Bax

Bcl-2: recombinant human Bcl-2 (amino acids 1–218)
effect of Bcl-2 proteins on Vpr52-96 binding to soluble ANT [8]: reduces the ANT–Vpr interaction; also recorded: reduced Vpr52-96 binding to soluble; also recorded: inhibits binding of Vpr52-96 to ANT | effect on Vpr binding to ANT proteoliposomes [3]: reduced | effect on formation of Vpr52-96–induced channels in ANT-containing lipid bilayers ([6]; Vpr52-96 plus ANT plus Bcl-2 0.4:1:1 nM, Fig. 8 C): suppresses channel formation by the ANT–Vpr complex; also recorded: abolished the formation of Vpr52-96–induced channels | effect on Vpr-induced NADH-dependent oxygen consumption [1]: inhibited the Vpr-mediated inner MMP to NADH | inhibition of Vpr-induced ΔΨm loss in intact cells ([9]; 10 μM recombinant human Bcl-2 microinjected, 1 μM Vpr52-96, 3 h): ≥ 95% | cells with ΔΨm reduction, inhibitor-injected ([9]; Bcl-2-injected (10 μM), 1 μM Vpr52-96, 3 h): Less than 5% | inhibition of Vpr-induced matrix swelling ([10]; Bcl-2 preincubation): ~50% | effect on Vpr52-96-induced matrix swelling (in words) [10]: strongly reduced the Vpr52-96–induced matrix swelling | inhibition of Vpr-induced ΔΨm loss in purified mitochondria ([4]; Bcl-2 preincubation (0.8 μM), Fig. 6 D, E): ~70% | protection against Vpr-induced inner MMP (in words) [4]: protect mitochondria against Vpr-induced MMP | effect on binding of Vpr52-96 to purified mitochondria [5]: failed to impair the binding of Vpr52-96 to purified mitochondria; also recorded: not affected | effect on permeabilization of VDAC-containing liposomes [7]: inhibited by Bcl-2

FITC-labeled Vpr52-96: FITC-labeled Vpr52-96 (DTWAGVEAIIRILQQLLFIHFRIGCRHSRIGVTRQRRARNGASRS; also: FITC label, position not given here)
binding of FITC-labeled Vpr52-96 to intact mitochondria ([5]; 0.5 μM FITC–Vpr52-96, Fig. 7 A): rapidly bound to intact mitochondria and then provoked ΔΨm loss

HWWRAESDEARRCYNDPKCCDFVTNR [irrelevant control (Co.), reference compound]
sensorgram: increase of binding as a function of time [11]: Only the sensorgram of the interaction with Vpr52-96 exhibits an increase of binding

König's polyanion [PA10]
effect on Vpr action on intact cells (in words) ([9]; 2 μM PA10 microinjected, 1 μM Vpr52-96, 3 h): also inhibited the effect of Vpr52-96 on intact cells | protection against Vpr-induced inner MMP (in words) [4]: also inhibited the manifestations of inner MMP | effect on binding of Vpr52-96 to purified mitochondria [5]: completely abolished; also recorded: completely blocks the binding of Vpr52-96 to intact mitochondria | effect on Vpr52-96-mediated purification of ANT, intact mitochondria ([12]; 5 μM biotinylated Vpr52-96, 30 min RT, lysed after incubation): fully abolished | effect on Vpr52-96-mediated purification of ANT, Triton-solubilized mitochondria ([12]; mitochondria lysed before incubation with 5 μM biotinylated Vpr52-96): did not affect

Vpr1-51: NH2-terminal moiety of Vpr
permeabilization of ANT proteoliposomes [13]: but not the NH2-terminal moiety of Vpr [Vpr1-51] | effect on RC (in words) [14]: but not Vpr1-51

Vpr52-96[R73A,80A] (Biotin-DTWAGVEAIIRILQQLLFIHFAIGCRHSAIGVTRQRRARNGASRS)
sensorgram: increase of binding as a function of time [11]: Only the sensorgram of the interaction with Vpr52-96 exhibits an increase of binding | specific binding to VDAC [15]: without any difference between Vpr52-96 and Vpr52-96[R73A, 80A] and without detectable saturation

Vpr: Vpr added extracellularly to intact cells; Fig. 6 A legend gives 1 μM Vpr52-96
vehicle-microinjected cells with complete ΔΨm dissipation ([9]; 1 μM Vpr52-96 (Fig. 6 A), 3 h, n = 3): 61 ± 8%

adenine nucleotide translocator (ANT) purified from rat heart mitochondria (from UniProt Q05962 1-298) (natural protein)
Kd [16]: 9.7 nM

biotin–Vpr52-96: NH2-terminally biotinylated Vpr52-96 (Biotin-DTWAGVEAIIRILQQLLFIHFRIGCRHSRIGVTRQRRARNGASRS)
binding affinity for ANT (in words) [11]: affinity in the nanomolar range

biotin–Vpr52-96[R73,80A]: mutated biotin–Vpr52-96[R73,80A], immobilized on biosensor chip (Biotin-DTWAGVEAIIRILQQLLFIHFAIGCRHSAIGVTRQRRARNGASRS)
binding affinity for ANT (in words) [11]: to a far lesser extent

cyclosporin A [CsA]
protection against Vpr-induced inner MMP (in words) [4]: also inhibited the manifestations of inner MMP | effect on binding of Vpr52-96 to purified mitochondria [5]: not affected

— PMC2195906 (The Journal of Experimental Medicine, 2001)
